Converted amounts (≈) assume the structure as drawn.
Tests used:
[1] = Cytotoxicity against human Bel7402 cells by MTT assay; details: Bel-7402
Pyricularia oryzae = assay: Antifungal activity against Magnaporthe oryzae assessed as inhibition of spore germination incubated for 8 hrs; type: functional, organism-based
Ralstonia solanacearum = assay: Antibacterial activity against Ralstonia solanacearum ATCC 11696 by modified broth dilution method; type: functional
[2] = system: Staphylococcus haemolyticus; assay: Antibacterial activity against Staphylococcus haemolyticus ATCC 29970 by modified broth dilution method; type: functional
Outline: (§1)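 MIC read in 96-well plates by a modified broth dilution test; streptomycin sulfate as positive control.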

A2780 = assay: Cytotoxicity against human A2780 cells by MTT assay
Pseudomonas = assay: Antibacterial activity against Pseudomonas lachrymans ATCC 11921 by modified broth dilution method; type: functional; outline: as §1
[3] = Cytotoxicity against human BGC823 cells by MTT assay; details: BGC-823
A549 = assay: Cytotoxicity against human A549 cells by MTT assay; type: functional, cell-based
Bacillus subtilis = assay: Antibacterial activity against Bacillus subtilis ATCC 11562 by modified broth dilution method; type: functional; outline: as §1
[4] = Cytotoxicity against human HCT8 cells by MTT assay; details: HCT-8
Xanthomonas vesicatoria = assay: Antibacterial activity against Xanthomonas vesicatoria ATCC 11633 by modified broth dilution method; type: functional; outline: as §1
[5] = system: Agrobacterium tumefaciens; assay: Antibacterial activity against Agrobacterium tumefaciens No.8 ATCC 11158 by modified broth dilution method; type: functional; outline: as §1

| SMILES | IC50 [1] [µM] | IC50 (Pyricularia oryzae) [µg/mL] | MIC (Ralstonia solanacearum) [µg/mL] | MIC [2] [µg/mL] | IC50 (A2780) [µM] | MIC (Pseudomonas) [µg/mL] | IC50 [3] [µM] | IC50 (A549) [µM] | MIC (Bacillus subtilis) [µg/mL] | IC50 [4] [µM] | MIC (Xanthomonas vesicatoria) [µg/mL] | MIC [5] [µg/mL] |
| --- | --- | --- | --- | --- | --- | --- | --- | --- | --- | --- | --- | --- |
| Oc1cccc2c1[C@@H](O)[C@H]1O[C@H]1C21Oc2cccc3cccc(c23)O1 | > 10 | 32.3 (≈ 96.6 µM) | 37.5 (≈ 112 µM) | 25 (≈ 74.8 µM) | > 10 | 37.5 (≈ 112 µM) | > 10 | > 10 | 25 (≈ 74.8 µM) | > 10 | 37.5 (≈ 112 µM) | 37.5 (≈ 112 µM) |
| O=C1C=C[C@H](O)[C@@]23O[C@@]12C1(Oc2cccc4cccc(c24)O1)[C@H](O)[C@@H](O)[C@@H]3O | > 10 | > 200 | 200 (≈ 520 µM) | 200 (≈ 520 µM) | > 10 | 150 (≈ 390 µM) | > 10 | > 10 | 200 (≈ 520 µM) | > 10 | 150 (≈ 390 µM) | 200 (≈ 520 µM) |
| O=C1C[C@@H](O)[C@H](O)[C@@]23O[C@@]12C1(Oc2cccc4cccc(c24)O1)[C@@H]1O[C@@H]1[C@@H]3O | 3.3 | > 200 | 75 (≈ 195 µM) | 75 (≈ 195 µM) | 5.8 | 75 (≈ 195 µM) | 3.3 | 3.2 | 75 (≈ 195 µM) | 1.7 | 75 (≈ 195 µM) | 75 (≈ 195 µM) |
| CO[C@@H]1CC(=O)[C@]23O[C@]2([C@@H](O)[C@H]2O[C@H]2C32Oc3cccc4cccc(c34)O2)[C@H]1O | 6.4 | > 200 | 37.5 (≈ 94.1 µM) | 50 (≈ 126 µM) | > 10 | 37.5 (≈ 94.1 µM) | > 10 | 8.7 | 37.5 (≈ 94.1 µM) | > 10 | 37.5 (≈ 94.1 µM) | 50 (≈ 126 µM) |
| Oc1ccc(O)c2c1[C@@H](O)[C@H]1O[C@H]1C21Oc2cccc3cccc(c23)O1 | > 10 | 76.7 (≈ 219 µM) | 250 (≈ 714 µM) | 250 (≈ 714 µM) | > 10 | 200 (≈ 571 µM) | > 10 | > 10 | 100 (≈ 285 µM) | > 10 | 200 (≈ 571 µM) | 250 (≈ 714 µM) |
| O=C1C[C@@H](O)C2(Oc3cccc4cccc(c34)O2)c2c(O)ccc(O)c21 | > 10 | 64.8 (≈ 185 µM) | 37.5 (≈ 107 µM) | 50 (≈ 143 µM) | > 10 | 37.5 (≈ 107 µM) | > 10 | > 10 | 37.5 (≈ 107 µM) | > 10 | 50 (≈ 143 µM) | 37.5 (≈ 107 µM) |
| Oc1ccc(O)c2c1C=C[C@@H](O)C21Oc2cccc3cccc(c23)O1 | > 10 | 35.9 (≈ 107 µM) | 37.5 (≈ 112 µM) | 37.5 (≈ 112 µM) | > 10 | 25 (≈ 74.8 µM) | > 10 | > 10 | 50 (≈ 150 µM) | > 10 | 37.5 (≈ 112 µM) | 37.5 (≈ 112 µM) |
| O=C1C(Cl)=CC2(Oc3cccc4cccc(c34)O2)[C@]23O[C@]12[C@H](O)CCC3=O | 2.5 | 9.1 (≈ 23.7 µM) | 25 (≈ 65 µM) | 25 (≈ 65 µM) | 1.3 | 25 (≈ 65 µM) | 2.6 | 1.6 | 50 (≈ 130 µM) | 4.2 | 25 (≈ 65 µM) | 25 (≈ 65 µM) |
| O=C1CC[C@@H](O)[C@@]23O[C@@]12C1(Oc2cccc4cccc(c24)O1)[C@H](O)[C@@H](O)[C@@H]3O | > 10 | > 200 | > 250 | > 250 | > 10 | > 250 | > 10 | > 10 | > 250 | > 10 | > 250 | > 250 |
| O[C@@H]1[C@@H](O)C2(Oc3cccc4cccc(c34)O2)[C@@]23O[C@@]2([C@@H](O)C=C[C@H]3O)[C@H]1O | > 10 | > 200 | > 250 | > 250 | > 10 | > 250 | > 10 | > 10 | > 250 | > 10 | > 250 | > 250 |
| O[C@@H]1[C@@H](O)C2(Oc3cccc4cccc(c34)O2)[C@@]23O[C@@]2([C@@H](O)CC[C@H]3O)[C@H]1O | > 10 | > 200 | > 250 | > 250 | > 10 | > 250 | > 10 | > 10 | > 250 | > 10 | > 250 | > 250 |
| O=C1C[C@H](O)[C@H](O)C2=C[C@H](O)[C@@H](O)C3(Oc4cccc5cccc(c45)O3)[C@]12O | > 10 | > 200 | > 250 | > 250 | > 10 | > 250 | > 10 | > 10 | > 250 | > 10 | > 250 | > 250 |
| O=C1CCC2(Oc3cccc4cccc(c34)O2)c2c(Cl)ccc(O)c21 | > 10 | > 200 | > 250 | > 250 | > 10 | > 250 | > 10 | > 10 | > 250 | > 10 | > 250 | > 250 |
| O=C1C[C@H](O)[C@H](O)[C@@]23O[C@@]12C1(Oc2cccc4cccc(c24)O1)[C@@H]1O[C@@H]1[C@@H]3O | > 10 | > 200 | > 250 | > 250 | > 10 | > 250 | > 10 | > 10 | > 250 | > 10 | > 250 | > 250 |
| O[C@@H]1C=C[C@H](O)[C@@]23O[C@@]12C1(Oc2cccc4cccc(c24)O1)[C@@H]1O[C@@H]1[C@@H]3O | > 10 | > 200 | > 250 | > 250 | > 10 | > 250 | > 10 | > 10 | > 250 | > 10 | > 250 | > 250 |
| O[C@@H]1CC[C@H](O)[C@@]23O[C@@]12C1(Oc2cccc4cccc(c24)O1)[C@@H]1O[C@@H]1[C@@H]3O | > 10 | > 200 | > 250 | > 250 | > 10 | > 250 | > 10 | > 10 | > 250 | > 10 | > 250 | > 250 |
| O=C1C=C[C@H](O)[C@@]23O[C@@]12C1(Oc2cccc4cccc(c24)O1)[C@@H]1O[C@@H]1[C@@H]3O | 5.1 | 105 (≈ 287 µM) | 50 (≈ 136 µM) | 50 (≈ 136 µM) | > 10 | 50 (≈ 136 µM) | > 10 | 8.8 | 50 (≈ 136 µM) | > 10 | 50 (≈ 136 µM) | 50 (≈ 136 µM) |
| COC(=O)Nc1nc2ccccc2[nH]1 [CARBENDAZIM] |  | 6.3 (≈ 33 µM) |  |  |  |  |  |  |  |  |  |  |
| O=C1CCC2(Oc3cccc4cccc(c34)O2)c2c(O)ccc(O)c21 [PALMARUMYCIN CP17] | > 10 | > 200 | > 250 | > 250 | > 10 | > 250 | > 10 | > 10 | > 250 | > 10 | > 250 | > 250 |
| CN[C@@H]1[C@H](O[C@H]2[C@H](O[C@H]3[C@H](O)[C@@H](O)[C@H](N=C(N)N)[C@@H](O)[C@@H]3N=C(N)N)O[C@@H](C)[C@]2(O)C=O)O[C@@H](CO)[C@H](O)[C@H]1O.CN[C@@H]1[C@H](O[C@H]2[C@H](O[C@H]3[C@H](O)[C@@H](O)[C@H](N=C(N)N)[C@@H](O)[C@@H]3N=C(N)N)O[C@@H](C)[C@]2(O)C=O)O[C@@H](CO)[C@H](O)[C@H]1O.O=S(=O)(O)O.O=S(=O)(O)O.O=S(=O)(O)O [STREPTOMYCIN SULFATE] |  |  | 5 | 5 |  | 7.5 |  |  | 5 |  | 10 | 5 |

— ChEMBL document CHEMBL3352444, “Bioactive spirobisnaphthalenes from the endophytic fungus Berkleasmium sp” (J Nat Prod, 2014)
